This is a sample that favours compounds with a hit; in the whole collection about 4% have one here.
TAAR1 ag – agonists of human TAAR1. Q96RJ0. CHO RD-HGA16 TAAR1, Fluo-8 calcium fluorescence; vehicle wells 0%, saturating PEA agonist 100%. activation, % at 3 µM. 360,000 tested, 0.99% active. AID 624467;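 active = activation above the mean activation of all test compounds in the run plus 3 SD, cut at about 38% in these data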
Target sequence (Q96RJ0 whole entry, looked up): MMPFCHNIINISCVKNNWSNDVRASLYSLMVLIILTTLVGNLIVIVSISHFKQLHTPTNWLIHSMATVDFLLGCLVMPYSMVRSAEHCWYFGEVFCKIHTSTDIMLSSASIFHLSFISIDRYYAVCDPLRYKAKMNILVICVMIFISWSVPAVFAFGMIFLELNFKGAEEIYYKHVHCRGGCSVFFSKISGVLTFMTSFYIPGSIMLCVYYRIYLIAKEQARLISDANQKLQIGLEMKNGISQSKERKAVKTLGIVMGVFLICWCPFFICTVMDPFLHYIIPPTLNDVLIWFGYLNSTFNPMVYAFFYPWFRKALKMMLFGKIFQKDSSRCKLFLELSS
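System: CHO RD-HGA16 cells carrying human TAAR1 plus Gα16; Incubation: 17-24 h seeding, 75 min 37 °C dye, 30 min RT; Measured by: Fluo-8 fluorescence, 5 s baseline then 140 s kinetic read; Control set: DMSO and PEA EC100; Replication: single well for each compound.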
OX1R antag-1 – antagonists of human orexin 1 receptor | O43613 | CHO/OX1R cells, Fluo-8 calcium fluorescence, orexin A | inhibition, % at 5 µM | 330,000 tested, 0.43% active | AID 434989;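 active = inhibition above its plate's threshold, mean inhibition of all tested compounds on the plate plus 3 SD, cut at about 37% in these data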
OX1R antag-2 – antagonists of human orexin 1 receptor (OX1R); O43613; 330,000 tested, 1.8% active; AID 485270; OX1R-expressing cells, FRET antagonist read-out; inhibition, % at 6.6 µM; in the data active = inhibition mostly above about 38%, no sharp cut-off; inactive = mostly below about 40%
TAAR1 antagonist – antagonists of human TAAR1; Q96RJ0; 360,000 tested, 1.5% active; inhibition, % at 3 µM; CHO RD-HGA16 TAAR1, Fluo-8 calcium fluorescence, antagonist; AID 624466;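 active = inhibition above a per-plate cutoff, the mean inhibition of test compounds on that plate plus 3 SD, cut at about 49% in these data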
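Assay system: RD-HGA16 CHO cells with stable hTAAR1 and Gα16 / Reagent: EC80 β-phenethylamine stimulus / Doses: 3 µM, single point / Timing: dye loading 75 min at 37 °C, then 30 min room temperature / Measured by: Fluo-8 intracellular calcium dye fluorescence, real-time kinetic reads / Controls: vehicle wells and EC80 agonist wells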
CHO parental Ca – counter-screen for OX1R antagonists: effect in parental CHO cells. parental CHO-K1, ATP-induced calcium, Fluo-8 fluorescence. inhibition, % at 5.6 µM. 330,000 tested, 0.63% active. AID 463079;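 active = inhibition above that plate's mean sample inhibition plus 3 SD, cut at about 26% in these data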
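Material: Parental CHO cells | Reagent: ATP | Compound dosing: Single nominal dose of 5.6 µM per compound | Detection: Intracellular calcium via Fluo-8 no-wash fluorescent dye | Read-out: % inhibition of ATP-induced calcium mobilization | Benchmarks: Low control ATP plus DMSO, high control DMSO only | Replicates: Singlicate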
TAAR1 nonsel count – nonselective antagonist in TAAR1 antagonist counter-screen; shares compounds with TAAR1 antagonist; counterscreen cell line, calcium fluorescence, antagonist mode; inhibition, % at 3 µM; 2,400 tested, 77% active; in the data active = inhibition above about 22%;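 note: CHO-Ga16 host cells stimulated with ATP at an EC80 level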
TAAR1 antag conf – human TAAR1 antagonism, confirmed; inhibition, % at 3 µM; 2,400 tested, 40% active; TAAR1-expressing cells, fluorescence antagonist read-out; shares compounds with TAAR1 antagonist; AID 651785; in the data active = inhibition above about 49%;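 note: CHO-Ga16 host cells challenged with agonist PEA near its EC80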
Ga16 nonsel ag – counter-screen for TAAR1 antagonists: nonselective Ga16 agonists; Ga16-expressing cells, calcium fluorescence, agonist counterscreen; AID 651953; shares compounds with TAAR1 antagonist; activation, % at 3 µM; 2,400 tested, 18% active; in the data active = activation above about 12%
TAAR1 ag count – counter-screen for human TAAR1 antagonists: TAAR1 agonists | 2,400 tested, 2% active | activation, % at 3 µM | shares compounds with TAAR1 antagonist | hTAAR1 cell line, fluorescence activation, agonist mode; in the data active = activation above about 37%;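 note: CHO cells stably expressing TAAR1 with calcium dye readout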
Hits are given with their value; – = inactive; · = no result given.

SMILES | TAAR1 ag | OX1R antag-1 | OX1R antag-2 | TAAR1 antagonist | CHO parental Ca | TAAR1 nonsel count | TAAR1 antag conf | Ga16 nonsel ag | TAAR1 ag count
c1cc(-c2cc3nc(NC4CCCCC4)ccn3n2)ccc1OCCN1CCOCC1 | – | · | · | 60.8 | · | 23.7 | – | – | –
COc1ccc(CNC(=O)C(c2ccco2)N(Cc2ccccc2)C(=O)Cc2cccs2)cc1 (stereo not given) | – | – | – | 85.2 | – | 32.8 | 55.0 | 12.1 | –
O=c1[nH]c2ccccc2cc1CN(Cc1ccco1)S(=O)(=O)c1ccc(F)cc1 | – | – | – | 54 | – | 23 | – | – | –
COc1ccc2sc(-c3ccc(S(C)(=O)=O)cc3)c(C(=O)NCCCN3CCCC3=O)c2c1 | – | – | – | 49 | – | 31 | – | – | –
C[C@H](CO)N1C[C@H](C)[C@H](CN(C)C(=O)Nc2ccc3c(c2)OCO3)OCc2cnnn2CCCC1=O | – | · | · | – | · | · | · | · | ·
Cc1cccc2c1NC(=O)C21OCC(CO)([N+](=O)[O-])CO1 (stereo not given) | – | – | – | – | – | · | · | · | ·
COc1ccc(Cn2nnnc2C(c2ccccc2)N2CCN(C3CCCC3)CC2)cc1 (stereo not given) | – | · | · | – | · | · | · | · | ·
COc1ccc(S(=O)(=O)N2CCN(C(=O)c3cc(-c4ccccc4OC)n[nH]3)CC2)cc1 | – | – | – | 76 | – | 25 | – | – | –
COc1cc(/C=C2/S/C(=N/S(=O)(=O)c3ccccc3)NC2=O)c([N+](=O)[O-])cc1OC | – | – | – | – | – | · | · | · | ·
Clc1cccc(CNc2ccn3nc(-c4ccc(OCCN5CCOCC5)cc4)cc3n2)c1 | – | · | · | 68.7 | · | 44.0 | 71.1 | 22.6 | –
COc1ccc(CCN(C)CCCC(C#N)(c2ccc(OC)c(OC)c2)C(C)C)cc1OC (stereo not given) | – | · | · | – | · | · | · | · | ·
C[C@]12Cc3ccccc3C1CC1=N[C@@H](c3ccc(C(F)(F)F)cc3)O[C@@]13C[C@@H]2C(=O)N3C1CCN(Cc2ccccc2)CC1 (stereo not given in full) | – | · | · | – | · | · | · | · | ·
Nc1nc2c(F)c(F)c(F)cc2s1 | – | – | – | – | – | · | · | · | ·
O=C(C1=C[C@@H](c2ccc(C(F)(F)F)cc2)C[C@@H](OCc2ccc(CO)cc2)O1)N1CCN(Cc2ccc3c(c2)OCO3)CC1 | – | – | – | 55 | – | 32 | – | – | –
NC(=O)c1nsc(C(=O)N(c2ccccc2)C(C(=O)NCc2ccc(F)cc2)c2ccc(O)cc2)c1N (stereo not given) | – | – | – | 74 | – | 38 | 64 | 14 | –
CC(C)(C)NC(=O)c1cccc(NC(=O)c2ccc3c(c2)C(=O)N(C(C)(C)C)C3=O)c1 | – | – | – | 85 | – | 38 | 65 | 13 | –
N#Cc1c(C(F)(F)F)cc(-c2ccco2)nc1SCc1ccncc1 | – | – | – | – | – | · | · | · | ·
CCCN1C(=O)/C(=C/c2ccc(OCC(=O)OCC)cc2)NC1=S | – | · | · | – | · | · | · | · | ·
O=C(Nc1cc2c3c(c1)CC(=O)N3CCC2)c1ccco1 | – | – | – | – | – | · | · | · | ·
COc1ccccc1NS(=O)(=O)c1cccc(NC(=O)Nc2ccccc2)c1 | – | 44.1 | – | 98.1 | – | 60.2 | 94.3 | 15.1 | 50.4
CCOc1ccc(/C=C/C(O)=C2/C(=O)NC3(C)CC2c2ccccc2O3)cc1OC (stereo not given) | – | – | – | 60 | – | 27 | 49 | – | –
COc1ccc(OC)c(N=c2oc3cc(O)ccc3cc2C(N)=O)c1 | – | – | – | – | – | · | · | · | ·
CCOC(=O)C1=C(COC(=O)Cc2ccc(Br)cc2)NC(=O)NC1C (stereo not given) | – | – | – | 69 | – | 25 | – | – | –
Cc1ccsc1/C=N/NC(=O)c1nnn(-c2nonc2N)c1-c1ccc2c(c1)OCO2 | – | – | – | – | – | · | · | · | ·
COC(=O)[C@]12C[C@H](CC(=O)NCc3cccs3)C(=O)N(Cc3ccccc3)C1=C[C@H](C1CCCC1)O[C@@H]2C | – | · | · | – | · | · | · | · | ·
SMILES | TAAR1 ag | OX1R antag-1 | OX1R antag-2 | TAAR1 antagonist | CHO parental Ca | TAAR1 nonsel count | TAAR1 antag conf | Ga16 nonsel ag | TAAR1 ag count
O=S(=O)(c1ccc(F)c(F)c1F)N1CCN(c2ncnc3sccc23)CC1 | – | – | – | – | – | · | · | · | ·
CCCCC(=O)Nc1ccc(C(=O)Nc2ccc(S(=O)(=O)N3CCCC3)cc2)cc1 | · | – | – | · | – | – | · | – | ·
COc1cc(/C=N/NC(=O)CSc2cc(C)c(Br)cc2C)ccc1O | – | – | 48 | 66 | – | 38 | 59 | 13 | –
CCN(C(=O)Cn1cnc2ccccc2c1=O)C1CCS(=O)(=O)C1 (stereo not given) | – | – | – | – | – | · | · | · | ·
Cc1ccccc1C(=O)N[C@H](C(=O)N1CCC[C@H]1C(=O)NCCc1ccccc1Cl)C1CCCCC1 | – | · | · | – | · | · | · | · | ·
COc1ccc(/C=N/Nc2ccc([N+](=O)[O-])cc2)cc1Cn1cc([N+](=O)[O-])cn1 | – | – | – | 55 | – | 26 | – | – | –
O=C(N/N=C/c1ccccn1)c1[nH]c2ccc([N+](=O)[O-])cc2c1-c1ccccc1 | – | – | – | 50 | – | – | 51 | 12 | –
COCC(=O)N1CCC(Oc2ccc(C(=O)NC3Cc4ccccc4C3)cc2)CC1 | – | – | – | – | – | · | · | · | ·
Nc1ncnc2nc(N3CCN(C(=O)c4ccccc4)CC3)[nH]c12 | – | – | – | 102 | – | – | – | – | –
CC1(C(=O)Nc2cccc(C#N)c2)CCN1C(=O)C1(c2ccccc2)CC1 (stereo not given) | – | · | · | – | · | · | · | · | ·
COC(=O)C[C@H]1c2ccccc2S(=O)(=O)N1Cc1ccc(OC)cc1 | – | – | – | – | – | · | · | · | ·
COc1ccc(-c2cc(C(=O)NCCCN3CCCC3=O)c3ccccc3n2)cc1 | – | – | – | 50 | – | – | – | – | –
CC(C)(C)c1cc(NC(=O)c2ccc(OC3CCCC3)cc2)no1 | – | – | – | 51 | – | 25 | – | – | –
CN(C)c1nc(Nc2ccc(Cl)cc2)nc(OCC#N)n1 | – | – | – | 58 | – | – | – | – | –
COc1c(F)c(F)c(C(=O)Nc2cccc(Cl)c2N2CCOCC2)c(F)c1F | – | – | – | 72 | – | – | – | – | –
COC(=O)c1cccc(NC(=O)c2ccc3c(c2)C(=O)N(C(C)(C)C)C3=O)c1 | – | – | – | 65 | – | 38 | 63 | – | –
COC(=O)c1cccc(NC(=O)c2ccc3c(c2)C(=O)N(Cc2cccnc2)C3=O)c1 | – | – | – | – | – | · | · | · | ·
COCCn1cnc2c(c1=O)c1nc3ccccc3nc1n2/N=C/c1cccc(OC)c1 | – | – | – | 53 | – | 27 | – | – | –

Screening results as filed in PubChem.
